From ChEMBL document CHEMBL3774372, “Design, physico-chemical properties and biological evaluation of some new N-[(phenoxy)alkyl]- and N-{2-[2-(phenoxy)ethoxy]ethyl}aminoalkanols as anticonvulsant agents” (Bioorg Med Chem, 2016)
Active and inactive are the calls of the source.

System: Rattus norvegicus
Assay: Anticonvulsant activity in rat assessed as protection against maximal electric shock-induced seizures at 30 mg/kg, po measured after 0.5 hrs
Format: functional, organism-based
Conditions: not given
Method in brief: (§1)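 Rats dosed ip or orally as 0.5% methylcellulose suspension; maximal electroshock at listed time. Protection = abolition of hindlimb tonic extension; 4 rats per group, scored protected/tested.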

SMILES | Activity
Cc1cc(C)c(OCCN[C@@H]2CCCC[C@H]2O)c(C)c1 (racemic) | inactive
Cc1cc(C)c(OCCN[C@H]2CC[C@H](O)CC2)c(C)c1 | inactive

System: Rattus norvegicus
Assay: Anticonvulsant activity in rat assessed as protection against maximal electric shock-induced seizures at 30 mg/kg, po measured after 1 hr
Format: functional, organism-based
Conditions: not given
Method in brief: as §1

SMILES | Activity
Cc1cc(C)c(OCCN[C@@H]2CCCC[C@H]2O)c(C)c1 (racemic) | inactive
Cc1cc(C)c(OCCN[C@H]2CC[C@H](O)CC2)c(C)c1 | inactive

System: Mus musculus
Assay: Anticonvulsant activity in mouse assessed as protection against maximal electric shock-induced seizures at 3 mg/kg, ip measured after 0.5 hrs
Format: functional, organism-based
Conditions: not given
Method in brief: (§2)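 Mice dosed ip with suspension in 0.5% methylcellulose; maximal electroshock applied at the listed time after dosing. Protection = abolition of hindlimb tonic extension component of seizure; reported as animals protected/animals tested.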

SMILES | Activity
Cc1cc(C)c(OCCN[C@@H]2CCCC[C@H]2O)c(C)c1 (racemic) | inactive

System: Rattus norvegicus
Assay: Anticonvulsant activity in rat assessed as protection against maximal electric shock-induced seizures at 30 mg/kg, po measured after 2 hrs
Format: functional, organism-based
Conditions: not given
Method in brief: as §1

SMILES | Activity
Cc1cc(C)c(OCCN[C@@H]2CCCC[C@H]2O)c(C)c1 (racemic) | inactive
Cc1cc(C)c(OCCN[C@H]2CC[C@H](O)CC2)c(C)c1 | inactive

System: Rattus norvegicus
Assay: Neurotoxicity in rat at 30 mg/kg, po after […] by rotarod test
Format: toxicity, organism-based
Conditions: in vivo

SMILES | Activity
Cc1cc(C)c(OCCN[C@@H]2CCCC[C@H]2O)c(C)c1 (racemic) | Non-toxic
Cc1cc(C)c(OCCN[C@H]2CC[C@H](O)CC2)c(C)c1 | Non-toxic

System: Rattus norvegicus
Assay: Neurotoxicity in rat at 30 mg/kg, po after 0.5 hrs by rotarod test
Format: toxicity, organism-based
Conditions: in vivo

SMILES | Activity
Cc1cc(C)c(OCCN[C@@H]2CCCC[C@H]2O)c(C)c1 (racemic) | Non-toxic
Cc1cc(C)c(OCCN[C@H]2CC[C@H](O)CC2)c(C)c1 | Non-toxic

System: Rattus norvegicus
Assay: Neurotoxicity in rat at 30 mg/kg, po after 1 hr by rotarod test
Format: toxicity, organism-based
Conditions: in vivo

SMILES | Activity
Cc1cc(C)c(OCCN[C@@H]2CCCC[C@H]2O)c(C)c1 (racemic) | Non-toxic
Cc1cc(C)c(OCCN[C@H]2CC[C@H](O)CC2)c(C)c1 | Non-toxic

System: Rattus norvegicus
Assay: Neurotoxicity in rat at 30 mg/kg, po after 2 hrs by rotarod test
Format: toxicity, organism-based
Conditions: in vivo

SMILES | Activity
Cc1cc(C)c(OCCN[C@@H]2CCCC[C@H]2O)c(C)c1 (racemic) | Non-toxic
Cc1cc(C)c(OCCN[C@H]2CC[C@H](O)CC2)c(C)c1 | Non-toxic

System: Rattus norvegicus
Assay: Neurotoxicity in rat at 30 mg/kg, po after 4 hrs by rotarod test
Format: toxicity, organism-based
Conditions: in vivo

SMILES | Activity
Cc1cc(C)c(OCCN[C@@H]2CCCC[C@H]2O)c(C)c1 (racemic) | Non-toxic
Cc1cc(C)c(OCCN[C@H]2CC[C@H](O)CC2)c(C)c1 | Non-toxic

System: Mus musculus
Assay: Anticonvulsant activity in mouse assessed as protection against maximal electric shock-induced seizures at 30 mg/kg, ip measured after 0.5 hrs
Format: functional, organism-based
Conditions: not given
Method in brief: as §2

SMILES | Activity
Cc1cc(C)c(OCCN[C@@H]2CCCC[C@H]2O)c(C)c1 (racemic) | Active
Cc1cc(C)c(OCCN[C@H]2CC[C@H](O)CC2)c(C)c1 | inactive

System: Mus musculus
Assay: Anticonvulsant activity in mouse assessed as protection against maximal electric shock-induced seizures at 30 mg/kg, ip measured after 4 hrs
Format: functional, organism-based
Conditions: not given
Method in brief: as §2

SMILES | Activity
Cc1cc(C)c(OCCN[C@@H]2CCCC[C@H]2O)c(C)c1 (racemic) | inactive
Cc1cc(C)c(OCCN[C@H]2CC[C@H](O)CC2)c(C)c1 | inactive

System: Mus musculus
Assay: Anticonvulsant activity in mouse assessed as protection against maximal electric shock-induced seizures at 100 mg/kg, ip measured after 0.5 hrs
Format: functional, organism-based
Conditions: not given
Method in brief: as §2

SMILES | Activity
Cc1cc(C)c(OCCN[C@H]2CC[C@H](O)CC2)c(C)c1 | Active

System: Mus musculus
Assay: Anticonvulsant activity in mouse assessed as protection against maximal electric shock-induced seizures at 100 mg/kg, ip measured after 4 hrs
Format: functional, organism-based
Conditions: not given
Method in brief: as §2

SMILES | Activity
Cc1cc(C)c(OCCN[C@@H]2CCCC[C@H]2O)c(C)c1 (racemic) | inactive
Cc1cc(C)c(OCCN[C@H]2CC[C@H](O)CC2)c(C)c1 | inactive

System: Mus musculus
Assay: Anticonvulsant activity in mouse assessed as protection against subcutaneous pentylenetetrazol-induced seizures at 30 mg/kg, ip measured after 0.5 hrs
Format: functional, organism-based
Conditions: not given
Method in brief: (§3)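 Mice dosed ip as 0.5% methylcellulose suspension; pentylenetetrazole 85 mg/kg in 0.9% NaCl injected subcutaneously into posterior midline, animals watched at least 30 min. Protection = no threshold seizure (single clonic spasm episode lasting ≥5 s); scored protected/tested.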

SMILES | Activity
Cc1cc(C)c(OCCN[C@@H]2CCCC[C@H]2O)c(C)c1 (racemic) | inactive
Cc1cc(C)c(OCCN[C@H]2CC[C@H](O)CC2)c(C)c1 | inactive

System: Mus musculus
Assay: Anticonvulsant activity in mouse assessed as protection against subcutaneous pentylenetetrazol-induced seizures at 100 mg/kg, ip measured after 0.5 hrs
Format: functional, organism-based
Conditions: not given
Method in brief: as §3

SMILES | Activity
Cc1cc(C)c(OCCN[C@H]2CC[C@H](O)CC2)c(C)c1 | inactive

System: Mus musculus
Assay: Anticonvulsant activity in mouse assessed as protection against subcutaneous pentylenetetrazol-induced seizures at 30 mg/kg, ip measured after 4 hrs
Format: functional, organism-based
Conditions: not given
Method in brief: as §3

SMILES | Activity
Cc1cc(C)c(OCCN[C@@H]2CCCC[C@H]2O)c(C)c1 (racemic) | inactive
Cc1cc(C)c(OCCN[C@H]2CC[C@H](O)CC2)c(C)c1 | inactive

System: Mus musculus
Assay: Anticonvulsant activity in mouse assessed as protection against subcutaneous pentylenetetrazol-induced seizures at 100 mg/kg, ip measured after 4 hrs
Format: functional, organism-based
Conditions: not given
Method in brief: as §3

SMILES | Activity
Cc1cc(C)c(OCCN[C@@H]2CCCC[C@H]2O)c(C)c1 (racemic) | inactive

System: Mus musculus
Assay: Neurotoxicity in mouse at 30 mg/kg, ip after 0.5 hrs by rotarod test
Format: toxicity, organism-based
Conditions: in vivo
Method in brief: (§4)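 Mice were dosed ip with compound suspended in 0.5% methylcellulose. Rotarod: a 1 in. knurled rod turning at 6 rpm. Neurotoxicity was scored as failure to stay on the rod for at least 1 min in each of three trials. Results are given as the number of animals affected out of the number tested.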

SMILES | Activity
Cc1cc(C)c(OCCN[C@@H]2CCCC[C@H]2O)c(C)c1 (racemic) | Non-toxic
Cc1cc(C)c(OCCN[C@H]2CC[C@H](O)CC2)c(C)c1 | Non-toxic

System: Mus musculus
Assay: Neurotoxicity in mouse at 30 mg/kg, ip after 4 hrs by rotarod test
Format: toxicity, organism-based
Conditions: in vivo
Method in brief: as §4

SMILES | Activity
Cc1cc(C)c(OCCN[C@@H]2CCCC[C@H]2O)c(C)c1 (racemic) | Non-toxic
Cc1cc(C)c(OCCN[C@H]2CC[C@H](O)CC2)c(C)c1 | Non-toxic

System: Mus musculus
Assay: Neurotoxicity in mouse at 100 mg/kg, ip after 0.5 hrs by rotarod test
Format: toxicity, organism-based
Conditions: in vivo
Method in brief: as §4

SMILES | Activity
Cc1cc(C)c(OCCN[C@@H]2CCCC[C@H]2O)c(C)c1 (racemic) | Toxic

System: Mus musculus
Assay: Neurotoxicity in mouse at 100 mg/kg, ip after 4 hrs by rotarod test
Format: toxicity, organism-based
Conditions: in vivo
Method in brief: as §4

SMILES | Activity
Cc1cc(C)c(OCCN[C@@H]2CCCC[C@H]2O)c(C)c1 (racemic) | Non-toxic
Cc1cc(C)c(OCCN[C@H]2CC[C@H](O)CC2)c(C)c1 | Non-toxic

System: Mus musculus
Assay: Neurotoxicity in mouse at 300 mg/kg, ip after 0.5 hrs by rotarod test
Format: toxicity, organism-based
Conditions: in vivo
Method in brief: as §4

SMILES | Activity
Cc1cc(C)c(OCCN[C@@H]2CCCC[C@H]2O)c(C)c1 (racemic) | Toxic
Cc1cc(C)c(OCCN[C@H]2CC[C@H](O)CC2)c(C)c1 | Toxic

System: Rattus norvegicus
Assay: Anticonvulsant activity in rat assessed as protection against maximal electric shock-induced seizures at 30 mg/kg, po measured after […]
Format: functional, organism-based
Conditions: not given

SMILES | Activity
Cc1cc(C)c(OCCN[C@H]2CC[C@H](O)CC2)c(C)c1 | inactive
